# Reference: article PMC10823175 (Proceedings of the National Academy of Sciences of the …, 2024)
# Marks after values point to notes of the source that are not given here.
# Legend:
# eIF4A1 [1] = target: T1, eIF4A1 (Homo sapiens, UniProt P60842); type: binding; conditions: for RNA template selectivity of compound-induced eIF4A1 clamping: 10 µM, poly (AG)8 vs poly (UC)8 RNA
# Method in brief: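 Clamping: 1 mM AMPPNP, ΔmP versus DMSO, n = 3 ±SD. Dissociation: complexes with 1 mM ATP, 30 min RT dark, then 1,000-fold excess unlabeled poly(AG)8, polarization over time; one-phase-decay half-life, 95% CI errors.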
# eIF4A1 [2] = target: T1, eIF4A1; assay: Differential scanning fluorimetry of eIF4A1; type: binding; conditions: eIF4A1 8 µM, compound 15 µM, 15 µM poly (AG)8, 1 mM AMPPNP
# Method in brief: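 His6-eIF4A1 (E. coli BL21(DE3), Ni-NTA then Q-Sepharose) at 8 µM with 15 µM test compound or DMSO. Heated 37 to 75 °C at 1 °C/min; ΔT50 from the unfolding midpoint; n = 3 ±SD.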
# [3] = delivered IV 1 mg/kg; cited from earlier work
# 4T1-526 cells = assay: Cell death of 4T1-526 cells; type: cell-based; conditions: 72h exposure at IC50 doses
# [4] = Plasma protein binding, mouse; type: in vitro ADME
# [5] = tested on: mRNA translation in 4T1-526 cells; assay: Puromycin incorporation in 4T1-526 cells; type: cell-based; conditions: read-out: IC50 for inhibition of mRNA translation
# [6] = Plasma protein binding, human; type: in vitro ADME
# [7] = tested on: cap-dependent (FLuc) translation; assay: In vitro translation in Krebs-2 extracts with bicistronic reporter mRNA; type: biochemical; conditions: read-out: IC50 toward inhibition of FLuc synthesis from (CAG)-FF/HCV-IRES/Ren mRNA, n = 2 ±SD
# 4T1-526 mammary tumors = assay: 4T1-526 mammary fat pad tumor growth; type: in vivo, BALB/c mice
# [8] = tested on: MDA-MB-231, 4T1, MRC-5 cells; assay: Western blot of c-MYC, cyclin D1 and PARP; type: cell-based; conditions: MDA-MB-231 or 4T1 cancer cells; MG-002, CR-1-31B 100 nM, DXR 0.5 µg/mL; 24 h
# T1 sequence (P60842 whole entry): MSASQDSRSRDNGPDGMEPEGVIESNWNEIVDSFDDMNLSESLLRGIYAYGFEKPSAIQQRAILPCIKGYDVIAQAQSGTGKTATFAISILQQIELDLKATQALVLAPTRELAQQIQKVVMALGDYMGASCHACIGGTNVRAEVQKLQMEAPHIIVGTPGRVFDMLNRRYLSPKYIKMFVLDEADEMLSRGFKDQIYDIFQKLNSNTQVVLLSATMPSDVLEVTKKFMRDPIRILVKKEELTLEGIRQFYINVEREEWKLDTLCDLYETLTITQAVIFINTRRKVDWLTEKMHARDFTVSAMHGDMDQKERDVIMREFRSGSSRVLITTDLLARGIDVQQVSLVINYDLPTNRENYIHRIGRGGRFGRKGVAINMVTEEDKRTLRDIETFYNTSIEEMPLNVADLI
Compound,RNA template selectivity of compound-induced eIF4A1 clamping (eIF4A1 [1]),"half-life of complexes, fold less than those formed with MG-002 (eIF4A1 [1]; poly (AG) RNA)",transition midpoint temperature shift (ΔT50) (eIF4A1 [2]) [°C],T1/2 (h) [3],cell death (4T1-526 cells),Plasma protein binding (% bound) Mouse [4] [% bound],IC50 [5] [nM],Plasma protein binding (% bound) Human [6] [% bound],IC50 [7] [nM],tumor growth after intraperitoneal or intravenous delivery (4T1-526 mammary tumors; intraperitoneal or intravenous delivery),cleavage of PARP [8],"primary tumor response, monotherapy versus combination (4T1-526 mammary tumors; 0.5 mg/kg MG-002 PO, 2.5 mg/kg DXR IP, every 3 d)"
COc1cc2c(c(OC)n1)[C@]1(O)[C@H](O)[C@H](CN(C)C)[C@@H](c3ccccc3)[C@]1(c1ccc(C#N)cc1)O2 [eFT226],discriminated between poly (AG)8 and poly (UC)8 RNA templates,approximately 2.5 fold,7,10.9^§ h,Significant cell death,73.4 ± 1.1,~8,79.4 ± 0.3,813 ± 91,similarly delayed tumor growth,–,–
"COc1cccc2c1C(=O)c1c(O)c3c(c(O)c1C2=O)C[C@@](O)(C(=O)CO)C[C@@H]3O[C@H]1C[C@H](N)[C@H](O)[C@H](C)O1 [DXR, doxorubicin]",–,–,–,–,–,–,–,–,–,–,cleavage of PARP was observed,equally responsive
"CC(/C=C/C(C)=C/[C@@H]1Cc2nc(cs2)[C@@H](C)C[C@@H](N)CC(=O)O[C@@H](C)C/C(C)=C/C=C\C(=O)O1)=C\CN(C)C [PatA, pateamine A]",stabilized binding of eIF4A1 to both polypurine and polypyrimidine RNA templates,–,10,–,–,–,–,–,–,–,–,–
